Source: PubChem (Sanford-Burnham Center for Chemical Genomics)
Only some compounds are listed: those with a hit (about 2.4% of all), similar ones and a draw of the others.
LMPTP block: blocks human LMPTP phosphatase; recombinant LMPTP-A, OMFP fluorogenic substrate, fluorescence intensity; inhibition, % at 20 µM; hit rate 0.22% among 360,000;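 active = compounds that cut the enzyme signal by at least half of the control window in the single-dose screen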;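 also: plate controls were DMSO wells with enzyme plus substrate for no effect and substrate without enzyme for full effect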
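Test system: LMPTP-A, protein tyrosine phosphatase of low molecular weight; Input: 0.625 nM enzyme; Incubation: 50 min dark incubation at room temperature; Signal: endpoint fluorescence intensity from OMFP dephosphorylation; Read-out basis: % inhibition versus control wells.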
SUMO1-SIM PPI: modulators of human SUMO1-mediated protein-protein interactions | P63165 | inhibition, % at 20 µM | AID 602429 | hit rate 0.33% among 360,000 | SUMO1 binding to a labelled peptide, TR-FRET, 1 h; in the data active = inhibition above about 37%
Target sequence (P63165 whole entry, looked up): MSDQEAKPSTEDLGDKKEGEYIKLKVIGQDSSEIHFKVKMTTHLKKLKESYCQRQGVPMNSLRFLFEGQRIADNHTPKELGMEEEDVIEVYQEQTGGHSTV
NadD inh: blocks S. aureus nicotinate mononucleotide adenylyltransferase; AID 602399; purified NadD enzyme, colorimetric absorbance read-out; hit rate 0.78% among 360,000; inhibition, % at 20 µM; in the data active = inhibition above about 26%
Scp1 inh: blocks human Scp-1 phosphatase activity; Q9GZU7; Recombinant Scp1, phosphopeptide, malachite green phosphate absorbance; inhibition, % at 20 µM; hit rate 0.88% among 340,000; AID 493091;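 active = inhibition above about 50% at 20 µM, limit read from the data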;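 also: plate controls were DMSO wells with enzyme for no effect and wells lacking enzyme for full effect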
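Material – SCP-1 phosphatase catalytic domain, residues 76-261 · Buffer or medium – Acidic Tris acetate buffer with magnesium and detergent · Also added – Phospho 17-mer peptide substrate · Compound – single 20 µM dose, 1% DMSO · Times – 45 min room-temperature reaction, 5 min colour, 30 min stabiliser · Technique – Phosphate-binding colour reagent, absorbance read at 630 nm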
STEP inh: blocks human striatal-enriched tyrosine phosphatase | P54829 | inhibition, % at 20 µM | hit rate 0.25% among 360,000 | recombinant STEP, OMFP fluorogenic substrate, fluorescence | AID 588621;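 active = inhibition at 20 µM, scaled per plate between control wells, above about 37%, limit read from the data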;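 also: 0% = DMSO with enzyme and substrate and 100% = substrate only without enzyme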
Target sequence (P54829 whole entry, looked up): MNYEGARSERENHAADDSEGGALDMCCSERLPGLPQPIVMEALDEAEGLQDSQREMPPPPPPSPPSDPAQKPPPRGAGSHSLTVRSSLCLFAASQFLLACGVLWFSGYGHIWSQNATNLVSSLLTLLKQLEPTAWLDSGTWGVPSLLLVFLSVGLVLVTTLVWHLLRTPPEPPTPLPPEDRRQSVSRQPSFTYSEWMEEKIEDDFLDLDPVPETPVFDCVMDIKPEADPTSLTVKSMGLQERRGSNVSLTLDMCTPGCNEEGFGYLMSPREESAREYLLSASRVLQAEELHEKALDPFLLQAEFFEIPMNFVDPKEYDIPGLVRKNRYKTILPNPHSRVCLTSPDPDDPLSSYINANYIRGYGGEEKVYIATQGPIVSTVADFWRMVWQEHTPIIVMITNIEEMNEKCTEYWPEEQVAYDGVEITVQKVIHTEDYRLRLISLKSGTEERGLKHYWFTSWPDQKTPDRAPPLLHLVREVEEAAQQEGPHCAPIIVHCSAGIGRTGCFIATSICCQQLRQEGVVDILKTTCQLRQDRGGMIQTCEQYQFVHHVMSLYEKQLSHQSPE
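Test system: STEP tyrosine phosphatase / Reagent: OMFP at 25 µM / Doses: 20 µM, 1% DMSO / Read-out: percent inhibition scaled to no-enzyme and uninhibited-enzyme controls, plate-pattern corrected / Detection: FITC-channel fluorescence of OMFP product / Medium: Bis-Tris buffer pH 6.0, 2.5 mM DTT, 0.005% Tween 20 / Schedule: 20 min at room temperature, dark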
DNMT1 block: inhibitors of human DNMT1. P26358. inhibition (reported as % activation of signal), % at 10 µM. hit rate 0.83% among 360,000. DNMT1 molecular beacon, Hinp1I cleavage, fluorescence; in the data active = inhibition above about 50%
Scp1 confirm: confirmation of human Scp-1 phosphatase inhibitors. shares compounds with Scp1 inh. recombinant SCP-1 catalytic domain, phosphate release, malachite green absorbance. inhibition, % at 20 µM. hit rate 61% among 2,500. AID 540281;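 also: plate controls were DMSO with enzyme for no effect and buffer wells lacking enzyme for full effect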
Scp-1 MG ctr: counter-screen for Scp-1 inhibitors: colorimetric interference; shares compounds with Scp1 inh; Colorimetric interference counterscreen, malachite green absorbance 630 nm; apparent inhibition (interference), % at 20 µM; 2,500 tested, under 10 active; AID 540313;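 also: compounds added after enzyme reaction finished so only phosphate colour detection is probed; plate controls were DMSO wells with completed Scp-1 reaction for no effect and substrate wells lacking enzyme for full effect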
Scp1 DSF: Scp-1 (human) binding by thermal shift; thermal shift relative to vanadate control, % at 40 µM; hit rate 25% among 1,500; shares compounds with Scp1 inh; Recombinant SCP1, Sypro Orange thermal shift Tm;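 active = substances whose mean melting-temperature shift, as a percentage of the reference inhibitor's shift, reaches about 5.3%, limit read from the data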;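 also: 0% = Tm of DMSO wells and 100% = Tm with sodium orthovanadate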
Active calls of the source: *; · = no result given.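 The calls were made as follows, unless noted: active = inhibition of at least 30% at 20 µM; inactive = the rest.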

SMILES	LMPTP block	SUMO1-SIM PPI	NadD inh	Scp1 inh	STEP inh	DNMT1 block	Scp1 confirm	Scp-1 MG ctr	Scp1 DSF
Cc1ccc(CCNC(=O)CCNS(=O)(=O)c2ccc3c(c2)oc(=O)n3C)cc1	-1	2	-1	-2	-2	2	-3	-1	·
CCC(=O)N1c2ccccc2-c2nnc(SC)nc2OC1c1ccc(N(C)C)cc1 (centres undefined)	-1	-19	6	-2	2	-3	·	·	·
CCCn1c(CN2CCN(C(=O)c3ccco3)CC2)nc2cc(S(=O)(=O)N(C)C)ccc21	0	-3	4	51*	1	-4	-8	-13	·
COc1ccc(Cl)cc1NC(=O)NCCN1CCNC1=O	-1	0	0	-11	0	-1	-22	-15	·
O=C(O)c1cc2c(s1)-c1ccccc1CC2	-1	-8	-4	-7	-5	1	·	·	·
CN1C2CCC1CC(NC(=O)c1ccc(Cl)cc1)C2 (centres undefined)	-1	-2	2	-7	-2	7	·	·	·
O=C(C[C@H]1C/C=C\CC[C@@H](Cc2ccc(F)cc2)C(=O)O[C@@H](c2ccccc2)CNC1=O)N[C@H](CO)Cc1ccccc1	-2	3	-4	-8	0	1	·	·	·
Cc1ccc(S(=O)(=O)N(C)CC(=O)Nc2nc3ccccc3s2)cc1	-1	-3	-4	0	-1	-4	·	·	·
COC(=O)C1=C(O)/C(=C\c2ccc(CNS(=O)(=O)c3ccccc3)o2)N=C1C	0	13	5	3	0	29	·	·	·
O=C1CC(=O)Nc2cc(S(=O)(=O)Nc3cccc(C(F)(F)F)c3)ccc2N1	-1	7	1	-5	-2	6	-5	-7	·
COc1ccc(OCC(=O)Nc2ccc(S(=O)(=O)Nc3cc(C)on3)cc2)cc1	-1	5	7	-3	0	0	·	·	·
Cc1ccc(C(C)C)c(OCC(=O)OCC(=O)c2c(N)n(C)c(=O)n(C)c2=O)c1	0	1	-6	-3	2	3	·	·	·
CCc1c(C)nc2cc(-c3cccc(Br)c3)[nH]n2c1=O	1	12	-5	93*	22	2	62*	-12	-4
Cc1ccc(NC(=O)COCC(=O)Nc2ccc(C)cc2)cc1	0	2	5	4	0	3	·	·	·
N#Cc1c(N)n(-c2ccc(O)cc2)c2nc3ccccc3nc12	2	-5	-7	-4	0	-3	·	·	·
C[C@H](CO)N1C[C@H](C)[C@@H](CN(C)C(=O)NC2CCCCC2)Oc2ccc(NS(=O)(=O)c3cccs3)cc2C1=O	-2	2	-3	56*	0	1	2	-19	·
C[N+]1(CC(=O)OCCCc2ccccc2)CCCC1	-2	-3	12	62*	0	-1	82*	-19	-26
COc1ccc(N=C2NC(=O)/C(=C/c3ccco3)S2)cc1	3	2	1	-42	3	2	·	·	·
O=C(Cc1nnc(NC(=O)c2ccccc2)s1)N/N=C/c1ccc(O)cc1	9	-13	7	62*	26	-8	49*	-8	5
N=C1/C(=C\c2ccc(OC(=O)c3ccccc3)cc2)C(=O)N=C2SC(N3CCOCC3)=NN12	1	7	18	6	0	-5	·	·	·
CCN(Cc1ccccc1)C1CCN(Cc2ccc(SC)cc2)CC1	-3	19	-4	-11	15	-2	·	·	·
CCCCNC(=O)C1CCN(Cc2ccc(OCc3ccccc3)c(OC)c2)CC1	0	4	-4	5	-4	3	·	·	·
COC(=O)C1=C(C)N(Cc2ccccc2)C(=NCCCCO)N[C@H]1c1cccc(C(F)(F)F)c1	0	-3	1	-5	-1	-2	·	·	·
COc1ccccc1NC(=O)c1nn(-c2ccc(Cl)cc2)ccc1=O	4	-4	0	98*	-1	26	76*	-16	-16
CN(C)N1C(N)=C(C#N)C(c2ccc(Cl)cc2)C2=C1CCCC2=O (centres undefined)	-1	4	-2	-9	1	1	·	·	·
SMILES	LMPTP block	SUMO1-SIM PPI	NadD inh	Scp1 inh	STEP inh	DNMT1 block	Scp1 confirm	Scp-1 MG ctr	Scp1 DSF
CCCCC(C)n1[nH]c(=O)cc1N (centres undefined)	-1	-6	-4	-15	-2	-5	·	·	·
CCCCOc1ccc(-c2c(C(=O)Nc3ccccc3)c(C)[nH]c(=S)c2C#N)cc1	1	-1	23	-8	-1	36	·	·	·
O=C(CSc1nc(-c2ccccc2)nc2ccc(F)cc12)Nc1cccc(C(=O)O)c1	63*	-7	12	67*	8	0	60*	-9	-6
CCC1CCCCN1S(=O)(=O)c1ccc2[nH]c(=O)ccc2c1 (centres undefined)	12	2	0	58*	1	11	49*	0	3
Cc1cccc(C(=O)NC2CCN(C(=O)NCc3ccccc3)CC2)c1	0	0	14	75*	0	5	60*	-11	-3
Cc1ccccc1C(=O)OCC(=O)NCc1ccco1	0	1	1	53*	-1	9	18	-9	·
COc1ccccc1-c1nc2s/c(=C\c3cccs3)c(=O)n2n1	2	-11	-7	-5	8	3	·	·	·
C[C@H]1CN([C@@H](C)CO)C(=O)c2cccc(NC(=O)c3ccncc3)c2O[C@H]1CN(C)C(=O)Nc1ccccc1	1	4	21	95*	-2	4	72*	-13	-16
Nc1nnc(CC(=O)N/N=C/c2ccc(-c3cccc(C(=O)O)c3)o2)s1	-2	11	-5	54*	1	-1	45*	-6	1
Cc1ccc(S(=O)(=O)NC(C)CCc2ccccc2)cc1C(N)=O (centres undefined)	-1	0	-1	-2	0	1	-4	-11	·
COc1ccc(Nc2nnc(-c3ccncc3)s2)cc1Cl	64*	93*	5	94*	61*	69*	68*	-13	-6
COc1ccc(NC(=O)c2ccc3c(c2)NC(=O)CS3)cc1S(=O)(=O)Nc1ccc(Br)cc1	1	16	0	-4	3	-2	·	·	·
CCOC(=O)c1cccc(NC(=O)Nc2cc(OC)ccc2OC)c1	3	-1	-12	-13	1	-7	·	·	·
Cc1nn2c(-c3ccc(Cl)cc3)ccnc2c1-c1ccccc1	1	-6	-3	-13	-1	-4	·	·	·
O=C(Cn1c2ccccc2c(=O)c2ccccc21)N/N=C/c1ccc(N2CCCC2)c([N+](=O)[O-])c1	29	-7	27	8	26	43	·	·	·
